Active and inactive are the calls of the source. The calls are words filed in the database; no cut-off is given here.
Legend:
Mus musculus [1] = experiment: Protection against cerulein-induced acute pancreatitis in C57BL/6J mouse assessed as reduction in MCP1 mRNA level at 30 mg/kg administered 24 hrs post-cerulein addition and measured after 24 hrs by Trisure-reagent based RT-PCR analysis; type: functional, organism-based
Outline: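 Post-induction (treatment) protocol in C57BL/6J mice. Acute pancreatitis is induced by several cerulein administrations, followed by ip sEH inhibitor at 3 or 30 mg/kg. Pancreatic mRNA of TNF-α, IL-1β, MCP-1 and ATF3 is quantified against control and cerulein-only groups. Mean ± SEM, n = 5 per group.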

[2] = Half life in CD-1 mouse at 1 mg/kg, ip measured up to 24 hrs by LC-MS analysis; type: ADME, organism-based; conditions: in vivo
Outline: (§1)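 Single dose, 1 mg/kg, given to mice intravenously or intraperitoneally. Parameters are taken from the plasma concentration–time profile: T1/2, Tmax, Cmax, C0 (iv only), AUClast, AUCINF_obs, Vz and Cl. Bioavailability is derived from ip versus iv exposure.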

Mus musculus [3] = experiment: Protection against cerulein-induced acute pancreatitis in C57BL/6J mouse assessed as reduction in IL-1beta mRNA level at 30 mg/kg administered twice per day for 5 days followed by cerulein addition and measured 24 hrs post-last dose by Trisure-reagent based RT-PCR analysis; type: functional, organism-based; conditions: time 6.0 day
Outline: (§2)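 Pre-induction (prevention) protocol in C57BL/6J mice. Inhibitor is given ip at 30 mg/kg before cerulein induction of acute pancreatitis. Pancreatic mRNA of TNF-α, IL-1β, MCP-1 and ATF3 is compared with control and cerulein-only mice. Mean ± SEM, n = 5 per group.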

Mus musculus [4] = experiment: Protection against cerulein-induced acute pancreatitis in C57BL/6J mouse assessed as reduction in TNF-alpha mRNA level at 30 mg/kg administered twice per day for 5 days followed by cerulein addition and measured 24 hrs post-last dose by Trisure-reagent based RT-PCR analysis; type: functional, organism-based; conditions: time 6.0 day; outline: as §2
[5] = AUClast in CD-1 mouse at 1 mg/kg, iv measured up to 24 hrs by LC-MS analysis; type: ADME, organism-based; design: route intravenous, dose 1 mg/kg, time <=24; conditions: in vivo; outline: as §1
Mus musculus [6] = experiment: Protection against cerulein-induced acute pancreatitis in C57BL/6J mouse assessed as reduction in edema at 30 mg/kg administered twice per day for 5 days followed by cerulein addition and measured 24 hrs post-last dose by H and E staining based histological analysis; type: functional, organism-based; conditions: time 6.0 day
Outline: (§3)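 H&E-stained pancreas sections are scored for edema and inflammation. Groups are control, cerulein and cerulein plus inhibitor, in both the pre-induction and post-induction cerulein acute pancreatitis models in mice.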

Mus musculus [7] = experiment: Protection against cerulein-induced acute pancreatitis in C57BL/6J mouse assessed as reduction in ATF3 mRNA level at 30 mg/kg administered twice per day for 5 days followed by cerulein addition and measured 24 hrs post-last dose by Trisure-reagent based RT-PCR analysis; type: functional, organism-based; conditions: time 6.0 day; outline: as §2
[8] = Clearance in CD-1 mouse at 1 mg/kg, ip measured up to 24 hrs by LC-MS analysis; type: ADME, organism-based; conditions: in vivo; outline: as §1
Mus musculus [9] = experiment: Protection against cerulein-induced acute pancreatitis in C57BL/6J mouse assessed as reduction in edema at 30 mg/kg administered 24 hrs post-cerulein addition and measured after 24 hrs by H and E staining based histological analysis; type: functional, organism-based; outline: as §3
[10] = Tmax in CD-1 mouse at 1 mg/kg, ip measured up to 24 hrs by LC-MS analysis; type: ADME, organism-based; conditions: in vivo; outline: as §1
[11] = AUC (infinity) in CD-1 mouse at 1 mg/kg, ip measured up to 24 hrs by LC-MS analysis; type: ADME, organism-based; design: route intraperitoneal, dose 1 mg/kg, time <=24; conditions: in vivo; outline: as §1
Mus musculus [12] = experiment: Protection against cerulein-induced acute pancreatitis in C57BL/6J mouse assessed as reduction in inflammation at 30 mg/kg administered 24 hrs post-cerulein addition and measured after 24 hrs by H and E staining based histological analysis; type: functional, organism-based; outline: as §3
[13] = Clearance in CD-1 mouse at 1 mg/kg, iv measured up to 24 hrs by LC-MS analysis; type: ADME, organism-based; conditions: in vivo; outline: as §1
[14] = Apparent volume of distribution in CD-1 mouse at 1 mg/kg, ip measured up to 24 hrs by LC-MS analysis; type: ADME, organism-based; conditions: in vivo; outline: as §1
[15] = Initial plasma concentration in CD-1 mouse at 1 mg/kg, iv measured up to 24 hrs by LC-MS analysis; type: ADME, organism-based; conditions: in vivo; outline: as §1
[16] = Selectivity ratio of inhibition of recombinant human CYP3A4 to IC50 for inhibition of recombinant mouse soluble epoxide hydrolase using DBF as substrate
Homo sapiens [17] = organism: Homo sapiens; experiment: Selectivity ratio of inhibition of recombinant human CYP3A4 to IC50 for inhibition of recombinant human soluble epoxide hydrolase using 7-BFC as substrate
Homo sapiens [18] = organism: Homo sapiens; experiment: Selectivity ratio of inhibition of recombinant human CYP2C19 to IC50 for inhibition of recombinant human soluble epoxide hydrolase
Homo sapiens [19] = organism: Homo sapiens; experiment: Selectivity ratio of inhibition of recombinant human CYP2D6 to IC50 for inhibition of recombinant human soluble epoxide hydrolase
[20] = target: T1, Bifunctional epoxide hydrolase 2 (Homo sapiens, UniProt P34913); experiment: Inhibition of recombinant human soluble epoxide hydrolase using CMNPC as substrate preincubated for 5 mins followed by substrate addition and measured at 30 secs interval for 10 mins by fluorescence assay
T1 sequence (P34913 whole entry): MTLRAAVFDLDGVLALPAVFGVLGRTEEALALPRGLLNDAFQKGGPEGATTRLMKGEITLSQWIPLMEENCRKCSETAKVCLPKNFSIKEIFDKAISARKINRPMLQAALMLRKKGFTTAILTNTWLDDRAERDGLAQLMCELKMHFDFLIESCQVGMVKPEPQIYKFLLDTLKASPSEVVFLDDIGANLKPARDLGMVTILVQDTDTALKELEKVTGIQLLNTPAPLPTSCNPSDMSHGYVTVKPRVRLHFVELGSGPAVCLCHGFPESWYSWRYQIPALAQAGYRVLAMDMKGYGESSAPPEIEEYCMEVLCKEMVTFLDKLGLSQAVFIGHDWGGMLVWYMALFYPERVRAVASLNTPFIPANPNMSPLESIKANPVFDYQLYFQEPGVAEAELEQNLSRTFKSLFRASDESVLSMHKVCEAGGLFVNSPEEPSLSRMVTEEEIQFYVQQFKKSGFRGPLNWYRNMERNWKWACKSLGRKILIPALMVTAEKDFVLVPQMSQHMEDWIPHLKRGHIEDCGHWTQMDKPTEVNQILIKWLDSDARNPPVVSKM

Homo sapiens [21] = organism: Homo sapiens; experiment: Selectivity ratio of inhibition of recombinant human CYP1A2 to IC50 for inhibition of recombinant human soluble epoxide hydrolase
[22] = Efflux ratio of apparent permeability across basolateral to apical side over apical to basolateral side in human Caco-2 cells at 10 uM measured after 2 hrs by LC-MS/MS analysis
[23] = Selectivity ratio of inhibition of recombinant human CYP2D6 to IC50 for inhibition of recombinant mouse soluble epoxide hydrolase
Homo sapiens [24] = organism: Homo sapiens; experiment: Selectivity ratio of inhibition of recombinant human CYP3A4 to IC50 for inhibition of recombinant human soluble epoxide hydrolase using DBF as substrate
[25] = Selectivity ratio of inhibition of recombinant human CYP2C19 to IC50 for inhibition of recombinant mouse soluble epoxide hydrolase
[26] = Apparent permeability across apical to basolateral side in human Caco-2 cells at 10 uM measured after 2 hrs by LC-MS/MS analysis; conditions: caco-2, 2 h

**Q.** Which results are given for `CC(C)S(=O)(=O)N1CCC(NC(=O)NC23CC4CC(CC(C4)O2)C3)CC1`?
**A.** Activity (Mus musculus [1]): Active; t1/2 [2]: 3.02 h; Activity (Mus musculus [3]): Active; Activity (Mus musculus [4]): Active; AUClast [5]: 59.1 ng·h/mL; Activity (Mus musculus [6]): Active; Activity (Mus musculus [7]): Active; CL/F [8]: 474 mL/min/kg; Activity (Mus musculus [9]): Active; Tmax [10]: 9.6 min; AUC [11]: 35.2 ng·h/mL; Activity (Mus musculus [12]): Active; CL [13]: 279.5 mL/min/kg; Vz [14]: 124.02 L/kg; C0 [15]: 236.23 ng/mL

**Q.** What does the source list for `CC(=O)N1CCC(NC(=O)NC23CC4CC(CC(C4)O2)C3)CC1`?
**A.** Selectivity ratio [16]: > 100; Selectivity ratio (Homo sapiens [17]): > 100; Selectivity ratio (Homo sapiens [18]): > 100; Selectivity ratio (Homo sapiens [19]): > 100; IC50 [20]: 29.9 nM; Selectivity ratio (Homo sapiens [21]): > 100; efflux ratio at 2 h, 10 µM [22]: 4.3; Selectivity ratio [23]: > 100; Selectivity ratio (Homo sapiens [24]): > 100; Selectivity ratio [25]: > 100; Papp [26]: 2.24 ×10⁻⁶ cm/s
